This passage reports IC50, inhibition and Selectivity index results from ChEMBL document CHEMBL1148799, “Solid-phase synthesis and insights into structure-activity relationships of safinamide analogues as potent and selective inhibitors of type B monoamine oxidase” (J Med Chem, 2007).

SMILES strings stand for the structures. pIC50: −log10 of the molar value.

For assay [1], the target named is T1, Amine oxidase [flavin-containing] B (Rattus norvegicus, UniProt P19643).
T1 sequence (P19643 whole entry): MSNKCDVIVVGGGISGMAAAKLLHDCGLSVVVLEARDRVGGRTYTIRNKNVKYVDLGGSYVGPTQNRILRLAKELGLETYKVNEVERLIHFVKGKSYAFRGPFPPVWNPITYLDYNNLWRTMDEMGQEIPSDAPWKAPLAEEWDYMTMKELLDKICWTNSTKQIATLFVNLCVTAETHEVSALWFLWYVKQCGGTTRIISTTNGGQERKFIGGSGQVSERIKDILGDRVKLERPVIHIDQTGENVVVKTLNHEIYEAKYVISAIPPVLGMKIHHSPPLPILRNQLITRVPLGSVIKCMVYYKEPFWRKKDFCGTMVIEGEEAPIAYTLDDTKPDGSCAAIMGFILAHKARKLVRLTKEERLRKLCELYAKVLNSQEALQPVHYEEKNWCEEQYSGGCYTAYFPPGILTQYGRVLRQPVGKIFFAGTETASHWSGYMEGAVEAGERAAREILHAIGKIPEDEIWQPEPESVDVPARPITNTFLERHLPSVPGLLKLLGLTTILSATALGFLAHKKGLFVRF
Kind of assay: Inhibition of rat brain mitochondria MAOB by radioenzymatic assay. A digest of the protocol:
(§1)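 Rat brain mitochondrial pellet (500 µg protein) in 0.1 M phosphate buffer, pH 7.40, preincubated 30 min at 37 °C with inhibitor (as methanesulfonate salt) or buffer. Then 0.5 µM ¹⁴C-PEA for 10 min at 37 °C, stopped with perchloric acid. Toluene-extracted metabolites counted by liquid scintillation. IC50 by nonlinear regression from 5–8 concentrations (10^-10–10^-5 M) in duplicate, or % inhibition at one concentration.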

Assay [2] deals with T2, Amine oxidase [flavin-containing] A (Rattus norvegicus, UniProt P21396).
T2 sequence (P21396 whole entry): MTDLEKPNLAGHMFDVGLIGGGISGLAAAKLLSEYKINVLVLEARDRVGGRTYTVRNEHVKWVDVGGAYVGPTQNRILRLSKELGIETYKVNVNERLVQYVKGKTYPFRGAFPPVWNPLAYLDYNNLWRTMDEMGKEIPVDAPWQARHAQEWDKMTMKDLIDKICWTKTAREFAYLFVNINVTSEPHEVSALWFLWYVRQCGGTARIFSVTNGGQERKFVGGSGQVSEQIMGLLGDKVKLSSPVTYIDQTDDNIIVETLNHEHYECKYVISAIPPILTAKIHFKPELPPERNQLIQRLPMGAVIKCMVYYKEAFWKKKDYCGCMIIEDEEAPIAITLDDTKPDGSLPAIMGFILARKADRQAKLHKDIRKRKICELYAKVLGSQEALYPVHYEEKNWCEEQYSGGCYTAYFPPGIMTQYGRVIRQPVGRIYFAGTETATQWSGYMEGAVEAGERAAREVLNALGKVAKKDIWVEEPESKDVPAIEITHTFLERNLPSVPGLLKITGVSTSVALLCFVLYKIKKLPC
The assay can be described thus: Inhibition of rat brain mitochondria MAOA at 100 uM by radioenzymatic assay. A digest of the protocol: (§2)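 Rat brain mitochondrial pellet (500 µg protein) in 0.1 M phosphate buffer, pH 7.40, preincubated 30 min at 37 °C with inhibitor (as methanesulfonate salt) or buffer. Then 5 µM ¹⁴C-5-HT for 30 min at 37 °C, stopped with HCl. Ether-extracted acidic metabolites counted by liquid scintillation. IC50 by nonlinear regression from 5–8 concentrations (10^-10–10^-5 M) in duplicate, or % inhibition at one concentration.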

Assay [3] deals with T2, Amine oxidase [flavin-containing] A. Kind of assay: Inhibition of rat brain mitochondria MAOA by radioenzymatic assay. A digest of the protocol:
as §2

For a further assay, the species on record is Rattus norvegicus. The assay can be described thus: Selectivity index, ratio of IC50 for rat brain mitochondria MAOA to IC50 for rat brain mitochondria MAOB. A digest of the protocol: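 IC50(MAO-A)/IC50(MAO-B). Both come from radioenzymatic assays on rat brain mitochondria after 30 min inhibitor preincubation at 37 °C, pH 7.40. MAO-A used 5 µM ¹⁴C-5-HT for 30 min; MAO-B used 0.5 µM ¹⁴C-PEA for 10 min. IC50s from nonlinear regression of duplicate 5–8-point curves.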

Assay [4] deals with T1, Amine oxidase [flavin-containing] B. Kind of assay: Inhibition of rat brain mitochondria MAOB at 10 uM by radioenzymatic assay. A digest of the protocol: as §1

Regarding `NC(=O)[C@H](CO)NCc1ccc(OCc2ccc([N+](=O)[O-])cc2)cc1`, the pIC50 (commonly −log10 of the IC50, conventionally taken in molar units) in assay [1] is 5.15. Also, in assay [2], the inhibition (commonly the drop in the measured response relative to a control, in per cent) at 100 µM was 38%.

For the compound `NC(=O)[C@H](CO)NCc1ccc(OCc2ccccc2)cc1`, the pIC50 is 4.05 in assay [3] and 6.39 in assay [1]. In addition, the Selectivity index in the assay filed under Rattus norvegicus was determined as 220.

Take `NC(=O)CNCc1ccc(OCc2ccccc2)cc1`: the results for the pIC50 in assay [3] and in assay [1] were 5.07 and 5.50, respectively. Further, in the assay filed under Rattus norvegicus, the Selectivity index is 2.7.

Consider `NC(=O)CNCc1ccc(OCc2ccc([N+](=O)[O-])cc2)cc1`, for which the pIC50 in assay [3] is 4.67; in assay [1] it was 5.04. Further, the Selectivity index in the assay listed under Rattus norvegicus amounted to 2.3.

The compound `NC(=O)[C@@H](CO)NCc1ccc(OCc2cccc(Cl)c2)cc1` showed a pIC50 in assay [3] of 4.00. Moreover, the Selectivity index in the assay filed under Rattus norvegicus is 909.

On to `C[C@H](NCc1ccc(OCc2ccccc2)cc1)C(N)=O`, for which the pIC50 in assay [3] was 4.00; in assay [1], 6.59. Also, in the assay filed under Rattus norvegicus, the Selectivity index amounted to 388.

The compound `NC(=O)[C@H](CO)NCc1ccc(OCc2cccc(F)c2)cc1` showed a pIC50 in assay [3] of 4.00. The Selectivity index in the assay filed under Rattus norvegicus was found to be 714.

Regarding `NC(=O)[C@@H](NCc1ccc(OCc2cccc(F)c2)cc1)c1ccccc1`, the pIC50 in assay [3] was 4.47; in assay [1], 5.00. In addition, in the assay filed under Rattus norvegicus, the Selectivity index amounted to 3.4.

For the compound `C[C@H](C(N)=O)N1CCc2cc(OCc3cccc(F)c3)ccc2C1`, the values for the pIC50 in assay [3] and in assay [1] were 4.30 and 7.77, respectively. Moreover, in the assay listed under Rattus norvegicus, the Selectivity index is 2940.

In assay [1], `NC(=O)[C@H](CO)NCc1ccc(OCc2ccc(Cl)cc2)cc1` gave a pIC50 of 5.96. The compound also gave an inhibition at 100 µM in assay [2] of 47%.

As for `NC(=O)[C@H](CO)NCc1ccc(OCc2cccc(Cl)c2)cc1`, the pIC50 in assay [1] is 7.37. Moreover, the Selectivity index in the assay listed under Rattus norvegicus came to 1970.

In assay [3], `C[C@@H](NCc1ccc(OCc2cccc(F)c2)cc1)C(N)=O` showed a negative-log IC50 (pIC50) of 4.38.

`C[C@@H](NCc1ccc(OCc2cccc(Cl)c2)cc1)C(N)=O`: the negative-log IC50 (pIC50) is 4.14 in assay [3] and 6.10 in assay [1]. For the same compound, the Selectivity index in the assay filed under Rattus norvegicus was 90.

In the case of `C[C@H](NCc1ccc(OCc2cccc(Cl)c2)cc1)C(N)=O`, the pIC50 in assay [1] is 7.48. In addition, in the assay filed under Rattus norvegicus, the Selectivity index is 3460.

Turning to `C[C@H](NCc1ccc(OCc2ccc([N+](=O)[O-])cc2)cc1)C(N)=O`, at 100 µM the inhibition in assay [2] was 22%. In addition, in assay [4], the inhibition at 10 µM was 37%.

With `NC(=O)[C@@H](NCc1ccc(OCc2cccc(Cl)c2)cc1)c1ccccc1`, in assay [1], the pIC50 was 5.00. In addition, at 100 µM the inhibition in assay [2] was 33%.

For `NC(=O)CNCc1ccc(OCc2ccc(Cl)cc2)cc1`, the pIC50 was 4.91 in assay [3] and 5.15 in assay [1]. In addition, the Selectivity index in the assay filed under Rattus norvegicus was 1.7.

In the case of `NC(=O)[C@@H](NCc1ccc(OCc2ccc(Cl)cc2)cc1)c1ccccc1`, the inhibition at 100 µM in assay [2] was 27%. Also, 10 µM produced 34% inhibition in assay [4].

The compound `C[C@H](NCc1ccc(OCc2ccc(Cl)cc2)cc1)C(N)=O` had a pIC50 in assay [1] of 5.66. Further, the inhibition at 100 µM in assay [2] is 37%.

In turn, `NC(=O)[C@@H](NCc1ccc(OCc2ccc([N+](=O)[O-])cc2)cc1)c1ccccc1` showed an inhibition at 100 µM in assay [2] of 16%. In assay [4], this compound had an inhibition at 10 µM of 4%.

As for `C[C@@H](C(N)=O)N1CCc2cc(OCc3cccc(F)c3)ccc2C1`, the negative-log IC50 (pIC50) is 4.35 in assay [3] and 6.62 in assay [1]. In the assay listed under Rattus norvegicus, the Selectivity index turned out to be 188.

For `NC(=O)CNCc1ccc(OCc2cccc(F)c2)cc1`, the pIC50 in assay [3] was 4.87; in assay [1], 5.65. In addition, the Selectivity index in the assay listed under Rattus norvegicus came to 6.1.

Compound `NC(=O)[C@@H](NCc1ccc(OCc2ccccc2)cc1)c1ccccc1` showed a pIC50 in assay [1] of 4.13. In addition, the inhibition at 100 µM in assay [2] was 35%.

Turning to `NC(=O)CNCc1ccc(OCc2cccc(Cl)c2)cc1`, the pIC50 is 4.43 in assay [3] and 6.47 in assay [1]. The Selectivity index in the assay listed under Rattus norvegicus was 109.
